# Results collected from several papers.
SMILES,tested on,test,test system,conditions,endpoint,result
O=C(COc1ccc(Cl)cc1)NC12CC(c3nnc([C@H]4C[C@@H](OC(F)(F)F)C4)o3)(C1)C2,,,"human, plasma","oral, 100 mg, multiple doses, once daily, steady state, healthy volunteers",Cmax,5.39 µM
O=C(Nc1ccc(Cl)cc1)Nc1cccc(-c2cn(Cc3ccc(Cl)cc3)nn2)c1,L02,"cell growth or viability, CCK-8",,"50 µM, 72 h",viability,102%
COc1ccc(NC(=O)Nc2cccc(-c3cn(Cc4cccc(Cl)c4)nn3)c2)cc1,L02,"cell growth or viability, CCK-8",,"50 µM, 72 h",viability,123%
CC(C)n1c(C2CCNCC2)nc2c([N+](=O)[O-])c(Br)c(Br)cc21,,,"human, plasma","oral, 100 mg, patients",Cmax,73.2 ng/mL
COc1ccc(-c2c(Nc3ccccn3)[nH]c3c(C4=CCCCC4)c(-c4ccccc4)nn3c2=O)cc1,,,"human, plasma","oral, 150 mg once daily, multiple doses, patients",Cmax,4960 ng/mL
CCONC(=O)N1CCC[C@H](C(=O)NCc2nc(-c3ccc(C#N)cc3)cs2)C1,,,Caco-2,,efflux ratio,6.9
O=C(NCc1cn(Cc2cccc(Cl)c2)nn1)Nc1ccc(Cl)cc1,L02,"cell growth or viability, CCK-8",,"50 µM, 72 h",viability,100%
COc1ccc(NC(=O)Nc2ccc(-c3cn(Cc4ccc(Br)cc4)nn3)cc2)cc1,L02,"cell growth or viability, CCK-8",,"50 µM, 72 h",viability,91.1%
O=C(Nc1ccc(-c2cn(Cc3ccc(Br)cc3)nn2)cc1)Nc1ccccc1Br,L02,"cell growth or viability, CCK-8",,"50 µM, 72 h",viability,104%
COc1ccc2c(c1)CN(C(=O)CCN1CCC(Cc3ccccc3)CC1)CC[S@@+]2[O-],,,"male human, plasma","intravenous, 0.05 mg/kg, healthy volunteers",Cmax,130 ng/mL
Cc1ccccc1Cn1cc(-c2cccc(NC(=O)Nc3ccc(F)cc3)c2)nn1,L02,"cell growth or viability, CCK-8",,"50 µM, 72 h",viability,103%
O=C(Nc1ccc(Cl)cc1)Nc1cccc(-c2cn(Cc3cccc(Cl)c3)nn2)c1,L02,"cell growth or viability, CCK-8",,"50 µM, 72 h",viability,71.8%
